According to ChEMBL document CHEMBL1133218, “N-[(R,R)-(E)-1-(4-chloro-benzyl)-3-(2-oxo-azepan-3-ylcarbamoyl)-allyl]-N-methyl-3,5-bis-trifluoromethyl-benzamide: an orally active neurokinin NK1/NK2 antagonist” (Bioorg Med Chem Lett, 2000):

How the values were obtained:
Substance-K receptor = target: T1, Substance-K receptor (Homo sapiens, UniProt P21452); assay: In vitro inhibition of [125I]NKA binding to transfected Chinese hamster ovary cells (CHO cells) expressing recombinant human Tachykinin receptor 2; type: cell-based
T1 sequence (P21452 whole entry): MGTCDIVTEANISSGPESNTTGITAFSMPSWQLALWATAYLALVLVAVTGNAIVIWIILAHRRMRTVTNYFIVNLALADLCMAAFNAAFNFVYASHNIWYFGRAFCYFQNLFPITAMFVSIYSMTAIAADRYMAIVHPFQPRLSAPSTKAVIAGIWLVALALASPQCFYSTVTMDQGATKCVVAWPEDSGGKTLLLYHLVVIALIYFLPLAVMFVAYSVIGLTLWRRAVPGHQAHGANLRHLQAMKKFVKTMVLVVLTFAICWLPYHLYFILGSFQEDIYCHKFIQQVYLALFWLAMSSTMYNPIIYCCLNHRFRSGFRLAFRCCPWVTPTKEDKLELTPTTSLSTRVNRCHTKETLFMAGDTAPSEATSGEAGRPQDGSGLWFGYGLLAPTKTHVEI
In short: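 Binding of 0.05 nM [125I]-NKA (2200 Ci/mmol) to 3×10^5 hNK2-transfected CHO cells in 20 mM HEPES pH 7.4 with 2 mM MnSO4 and 6 mM MgCl2, across a range of drug concentrations. Incubated 20 min at room temperature. Nonspecific binding taken with 50 nM NKA. Rapid filtration, 4 washes in ice-cold Tricine, filter radioactivity by scintillation counting, triplicates.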

Cavia porcellus [1] = assay: In vivo inhibition against beta-Ala8-NKA-induced bronchoconstriction in guinea pig at 2 h; type: functional
Cavia porcellus [2] = assay: In vivo inhibition against beta-Ala8-NKA-induced bronchoconstriction in guinea pig at 4 h; type: functional
Cavia porcellus [3] = assay: In vivo inhibition against Sar9SP-induced bronchoconstriction in guinea pigs at 2 h; type: functional
Cavia porcellus [4] = assay: In vivo inhibition against Sar9SP-induced bronchoconstriction in guinea pigs at 4 h; type: functional
Cavia porcellus [5] = assay: In vivo inhibition against Sar9SP-induced bronchoconstriction in guinea pigs at 1 mg/kg for 12 h; type: functional

Structure (SMILES)	IC50 (Substance-K receptor)	further results
CN(C(=O)c1cc(C(F)(F)F)cc(C(F)(F)F)c1)[C@@H](/C=C/C(=O)N[C@H]1CCCCNC1=O)Cc1ccc(Cl)cc1 (mixture of isomers)	120 nM	
CN(C(=O)c1cc(C(F)(F)F)cc(C(F)(F)F)c1)[C@H](/C=C/C(=O)N[C@@H]1CCCCNC1=O)Cc1ccc(Cl)cc1	123 nM	
CN(C(=O)c1cc(C(F)(F)F)cc(C(F)(F)F)c1)[C@H](/C=C/C(=O)N[C@H]1CCCCNC1=O)Cc1ccc(Cl)cc1	300 nM	
CN(C(=O)c1cc(C(F)(F)F)cc(C(F)(F)F)c1)C(/C=C/C(=O)NC1CCCCNC1=O)Cc1ccc(Cl)cc1 (mixture of isomers)	55 nM	
CN(C(=O)c1cc(C(F)(F)F)cc(C(F)(F)F)c1)[C@@H](/C=C/C(=O)N[C@@H]1CCCCNC1=O)Cc1ccc(Cl)cc1	24 nM	ED50 (Cavia porcellus [1]): 0.9 mg/kg; ED50 (Cavia porcellus [2]): 0.73 mg/kg; ED50 (Cavia porcellus [3]): 0.036 mg/kg; ED50 (Cavia porcellus [4]): 0.03 mg/kg; inhibition in vivo at 1 mg/kg (Cavia porcellus [5]): 85%
